# Source: ChEMBL document CHEMBL1153083, “Antiprotozoal, anticancer and antimicrobial activities of dihydroartemisinin acetal dimers and monomers” (Bioorg Med Chem, 2009)
# pIC50: −log10 of the molar value. The source made the active and inactive calls. The calls are words filed in the database; no cut-off is given here.
# Experiments:
# Cryptococcus neoformans = assay: Antifungal activity against Cryptococcus neoformans ATCC 90113 by modified CLSI/NCCLS method; format: functional, organism-based
# Leishmania donovani = assay: Antileishmanial activity against Leishmania donovani promastigotes after 48 hrs by alamar blue assay; format: functional, organism-based; conditions: for pIC50: read-out: IC50
# Candida albicans = assay: Antifungal activity against Candida albicans ATCC 90028 by modified CLSI/NCCLS method; format: functional, organism-based; conditions: for pIC50: Candida albicans, ATCC 90028, read-out: IC50
# Nakaseomyces glabratus = assay: Antifungal activity against Candida glabrata ATCC 90030 by modified CLSI/NCCLS method; format: functional, organism-based
# Pichia kudriavzevii = assay: Antifungal activity against Candida krusei ATCC 6258 by modified CLSI/NCCLS method; format: functional, organism-based; conditions: Pichia kudriavzevii, ATCC 6258; read-out: IC50
# Aspergillus fumigatus = assay: Antifungal activity against Aspergillus fumigatus ATCC 90906 by modified CLSI/NCCLS method; format: functional, organism-based; conditions: for pIC50: Aspergillus fumigatus, ATCC 90906, read-out: IC50
# Staphylococcus aureus = assay: Antibacterial activity against methicillin-resistant Staphylococcus aureus ATCC 43300 by modified CLSI/NCCLS method; format: functional, organism-based
# Plasmodium falciparum [1] = assay: Antiplasmodial activity against Plasmodium falciparum W2 infected in RBCs by parasitic LDH release assay; format: functional, organism-based
# How it was run: (§1)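 Infected erythrocytes at 2% parasitemia and 2% hematocrit, in RPMI 1640 with 10% human serum and amikacin 60 μg/mL, were exposed to serial dilutions under N2/O2/CO2 (90:5:5) at 37°C for 72 h. LDH was read with Malstat reagent (30 min), then NBT/PES in the dark (60 min), stopped with 5% acetic acid, at 650 nm. IC50 came from percent growth dose-response curves.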
# [2] = Toxicity against african green monkey Vero cells; format: cell-based; conditions: chlorocebus sabaeus
# How it was run: (§2)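 Cells seeded at 25,000 per well and incubated 24 h, then exposed to samples for 48 h. Viable cells were counted by neutral red, with DMSO as vehicle control. IC50 or TC50 values were derived from logarithmic plots of growth inhibition versus concentration.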
# [3] = Selectivity index, ratio of TC50 for african green monkey (Cercopithecus aethiops) Vero cells to IC50 for Plasmodium falciparum W2; format: toxicity, cell-based
# [4] = Selectivity index, ratio of TC50 for african green monkey (Cercopithecus aethiops) Vero cells to IC50 for Plasmodium falciparum D6; format: toxicity, cell-based
# [5] = system: Mycobacterium intracellulare; assay: Antibacterial activity against Mycobacterium intracellular ATCC 23068 by Franzblau method; format: functional, organism-based; conditions: for pIC50: Mycobacterium intracellulare, ATCC 23068, read-out: IC50
# Plasmodium falciparum [6] = assay: Antiplasmodial activity against Plasmodium falciparum D6 infected in RBCs by parasitic LDH release assay; format: functional, organism-based; how it was run: as §1
# Vero = assay: (§3) Toxicity against african green monkey Vero cells after 48 hrs by neutral red assay; format: cell-based; conditions: chlorocebus sabaeus, vero, 48 h; how it was run: as §2
# SK-OV-3 = assay: Cytotoxicity against human SKOV3 cells after 48 hrs by neutral red assay; format: functional, cell-based; conditions: for IC50: sk-ov-3; how it was run: as §2
# [7] = Toxicity against pig LLC-PK11 cells after 48 hrs by neutral red assay; format: cell-based, Sus scrofa; conditions: for TC50: llc-pk11, 48 h; for CC50 at 48 h: LLC-PK11 cells, read-out: TC50; how it was run: as §2
# BT-549 = assay: Cytotoxicity against human BT549 cells after 48 hrs by neutral red assay; format: functional, cell-based; conditions: for IC50: bt-549; for pIC50: Homo sapiens, BT-549, 48 h, read-out: IC50; how it was run: as §2
# SK-MEL = assay: Cytotoxicity against human SK-MEL cells after 48 hrs by neutral red assay; format: functional, cell-based; conditions: for IC50: sk-mel; for pIC50: Homo sapiens, SK-MEL, 48 h, read-out: IC50; how it was run: as §2
# Escherichia coli = assay: Antibacterial activity against Escherichia coli ATCC 35218 by modified CLSI/NCCLS method; format: functional, organism-based
# Pseudomonas aeruginosa = assay: Antibacterial activity against Pseudomonas aeruginosa ATCC 27853 by modified CLSI/NCCLS method; format: functional, organism-based
# KB = assay: Cytotoxicity against human KB cells after 48 hrs by neutral red assay; format: functional, cell-based; conditions: for pIC50: Homo sapiens, KB, 48 h, read-out: IC50; how it was run: as §2
# [8] = as §3; format: cell-based; conditions: chlorocebus sabaeus, Vero cells; read-out: TC50; how it was run: as §2
SMILES,pIC50 (Cryptococcus neoformans),"IC90 (Leishmania donovani; Leishmania donovani, 48 h)",pIC50 (Candida albicans),pIC50 (Pichia kudriavzevii),"pIC50 (Leishmania donovani; Leishmania donovani, 48 h)",IC50 (Staphylococcus aureus),pIC50 (Plasmodium falciparum [1]),CC50 [2],selectivity ratio [3],selectivity ratio [4],IC50 (Nakaseomyces glabratus),IC50 [5],pIC50 (Plasmodium falciparum [6]),IC50 (Aspergillus fumigatus),IC50 (SK-OV-3),CC50 at 48 h [8],CC50 at 48 h [7],pIC50 (SK-MEL),pIC50 (BT-549),pIC50 (KB),further results
C[C@@H]1[C@H](O)[C@@H](C)/C=C/C=C/C=C/C=C/C=C/C=C/C=C/[C@H](O[C@@H]2O[C@H](C)[C@@H](O)[C@H](N)[C@@H]2O)C[C@@H]2O[C@](O)(C[C@@H](O)C[C@@H](O)[C@H](O)CC[C@@H](O)C[C@@H](O)CC(=O)O[C@H]1C)C[C@H](O)[C@H]2C(=O)O [AMPHOTERICIN B],6.11,400 nM,6.43,6.07,–,–,–,–,–,–,–,–,–,–,–,–,–,–,–,–,"pIC50 (Nakaseomyces glabratus; Nakaseomyces glabratus, ATCC 90030, read-out: IC50): 6.34; pIC50 (Aspergillus fumigatus): 5.95"
N=C(N)c1ccc(OCCCCCOc2ccc(C(=N)N)cc2)cc1 [PENTAMIDINE],–,6400 nM,–,–,5.55,–,–,–,–,–,–,–,–,–,–,–,–,–,–,–,–
C[C@H]1[C@@H](O)O[C@@H]2O[C@@]3(C)CC[C@H]4[C@H](C)CC[C@@H]1[C@@]24OO3 [ARTENIMOL],6.55,–,6.06,4.55,4.06,Not Active,7.85,1410 nM,100,95,Not Active,Not Active,7.83,Not Active,–,–,–,–,–,–,IC90 (Leishmania donovani): inactive
CC1=CO[C@@H]2O[C@]3(C)CC[C@H]4[C@H](C)CC[C@@H]1[C@@]24OO3 [ANHYDRODIHYDROARTEMISININ],6.52,–,–,4.25,4.52,Not Active,7.59,> 1790 nM,> 70,> 113,Not Active,–,7.80,Not Active,–,–,–,–,–,–,IC90 (Leishmania donovani): inactive; IC50 (Candida albicans): Not Active; pIC50 [5]: 4.25
C[C@H]1[C@@H](O[C@@H](CO[C@H]2O[C@@H]3O[C@@]4(C)CC[C@H]5[C@H](C)CC[C@@H]([C@H]2C)[C@@]35OO4)[C@H](O)CO)O[C@@H]2O[C@@]3(C)CC[C@H]4[C@H](C)CC[C@@H]1[C@@]24OO3,6.28,29700 nM,6.04,–,5.19,–,7.85,–,59,71,–,–,7.93,–,Not Active,–,–,–,–,–,"TC50 (Vero): Not Active; pIC50 (Staphylococcus aureus; Staphylococcus aureus, ATCC 43300, read-out: IC50): 4.64; TC50 [7]: Not Active; IC50 (BT-549): Not Active; IC50 (SK-MEL): Not Active; pIC50 [5]: 4.82; pIC50 (Escherichia coli; Escherichia coli, ATCC 35218, read-out: IC50): 5.12; IC50 (Pseudomonas aeruginosa): Not Active; pIC50 (Aspergillus fumigatus): 5.12; IC50 (KB; kb): Not Active"
CC(=O)O[C@H]1C(=O)[C@@]2(C)[C@H]([C@H](OC(=O)c3ccccc3)[C@]3(O)C[C@H](OC(=O)[C@H](O)[C@@H](NC(=O)c4ccccc4)c4ccccc4)C(C)=C1C3(C)C)[C@]1(OC(C)=O)CO[C@@H]1C[C@@H]2O [PACLITAXEL],–,–,–,–,–,–,–,–,–,–,–,–,–,–,–,530 nM,4390 nM,5.39,–,–,–
C[C@H]1[C@@H](OC/C=C\CO[C@H]2O[C@@H]3O[C@@]4(C)CC[C@H]5[C@H](C)CC[C@@H]([C@H]2C)[C@@]35OO4)O[C@@H]2O[C@@]3(C)CC[C@H]4[C@H](C)CC[C@@H]1[C@@]24OO3,4.62,–,–,–,–,Not Active,8.21,–,116,113,–,Not Active,8.20,Not Active,Not Active,180 nM,–,–,5.82,6.49,TC50 [7]: Non-toxic; IC50 (SK-MEL): Not Active; IC50 (Leishmania donovani): Not Active; IC90 (Leishmania donovani): inactive; IC50 (Candida albicans): Not Active; IC50 (Escherichia coli): Not Active; IC50 (Pseudomonas aeruginosa): Not Active
C[C@H]1[C@@H](OCC(CO[C@H]2O[C@@H]3O[C@@]4(C)CC[C@H]5[C@H](C)CC[C@@H]([C@H]2C)[C@@]35OO4)OS(C)(=O)=O)O[C@@H]2O[C@@]3(C)CC[C@H]4[C@H](C)CC[C@@H]1[C@@]24OO3 (stereo partly specified),5.85,55500 nM,5.37,–,4.64,Not Active,7.93,6400 nM,542,542,–,Not Active,7.93,Not Active,Not Active,2130 nM,–,–,–,6.55,TC50 [7]: Non-toxic; IC50 (BT-549): Not Active; IC50 (SK-MEL): Not Active; IC50 (Escherichia coli): Not Active; IC50 (Pseudomonas aeruginosa): Not Active
C[C@@H]1CC[C@H]2[C@@H](C)C(=O)O[C@@H]3O[C@@]4(C)CC[C@@H]1[C@]32OO4 [ARTEMISININ],6.60,–,–,4.85,4.39,Not Active,7.37,> 1680 nM,> 40,> 51,Not Active,Not Active,7.48,Not Active,–,–,–,–,–,–,IC90 (Leishmania donovani): inactive; IC50 (Candida albicans): Not Active
COc1cccc2c1C(=O)c1c(O)c3c(c(O)c1C2=O)C[C@@](O)(C(=O)CO)C[C@@H]3O[C@H]1C[C@H](N)[C@H](O)[C@H](C)O1 [DOXORUBICIN],–,–,–,–,–,–,–,–,–,–,–,–,–,–,–,–,1290 nM,5.76,5.71,5.69,"TC50 (Vero): Non-toxic; pIC50 (SK-OV-3; Homo sapiens, SK-OV-3, 48 h, read-out: IC50): 5.69"
O=C(O)c1cn(C2CC2)c2cc(N3CCNCC3)c(F)cc2c1=O [CIPROFLOXACIN],–,–,–,–,–,–,–,–,–,–,–,–,–,–,–,–,–,–,–,–,pIC50 [5]: 5.90
C[C@H]1[C@@H](OCC(O)CO[C@H]2O[C@@H]3O[C@@]4(C)CC[C@H]5[C@H](C)CC[C@@H]([C@H]2C)[C@@]35OO4)O[C@@H]2O[C@@]3(C)CC[C@H]4[C@H](C)CC[C@@H]1[C@@]24OO3 (stereo partly specified),6.49,47900 nM,6.10,6.40,4.89,Not Active,8.42,–,100,34,Not Active,Not Active,7.95,Not Active,Not Active,5600 nM,150 nM,5.10,6.32,6.59,–
C[C@H]1[C@@H](OCC(=O)CO[C@H]2O[C@@H]3O[C@@]4(C)CC[C@H]5[C@H](C)CC[C@@H]([C@H]2C)[C@@]35OO4)O[C@@H]2O[C@@]3(C)CC[C@H]4[C@H](C)CC[C@@H]1[C@@]24OO3,6.06,38500 nM,5.62,6.06,5.13,Not Active,8.24,–,44,49,Not Active,Not Active,8.28,–,Not Active,> 8030 nM,100 nM,6.25,6.62,6.62,pIC50 (Aspergillus fumigatus): 4.49
C=C[C@@H](CO[C@H]1O[C@@H]2O[C@@]3(C)CC[C@H]4[C@H](C)CC[C@@H]([C@H]1C)[C@@]24OO3)O[C@H]1O[C@@H]2O[C@@]3(C)CC[C@H]4[C@H](C)CC[C@@H]([C@H]1C)[C@@]24OO3,5.19,62800 nM,5.84,–,4.68,Not Active,7.59,–,30,32,–,Not Active,7.62,–,Not Active,430 nM,> 16100 nM,4.89,5.59,6.57,IC50 (Escherichia coli): Not Active; IC50 (Pseudomonas aeruginosa): Not Active; pIC50 (Aspergillus fumigatus): 4.79
CCN(CC)CCCC(C)Nc1ccnc2cc(Cl)ccc12 (stereo unspecified) [CHLOROQUINE],–,–,–,–,–,–,–,> 14900 nM,–,–,–,–,–,–,–,–,–,–,–,–,–
